Assays:
[1] = molecular target: Muscarinic acetylcholine receptors; M2 & M3 (Homo sapiens) (UniProt P20309+P08172); test: Ratio of binding affinity against Muscarinic acetylcholine receptor M3 to that of Muscarinic acetylcholine receptor M2; format: protein assay
[2] = molecular target: T1, Muscarinic acetylcholine receptor M2 (Homo sapiens) (UniProt P08172); test: Ratio of binding affinity against Muscarinic acetylcholine receptor M5 to that of Muscarinic acetylcholine receptor M2
T1 sequence (whole entry): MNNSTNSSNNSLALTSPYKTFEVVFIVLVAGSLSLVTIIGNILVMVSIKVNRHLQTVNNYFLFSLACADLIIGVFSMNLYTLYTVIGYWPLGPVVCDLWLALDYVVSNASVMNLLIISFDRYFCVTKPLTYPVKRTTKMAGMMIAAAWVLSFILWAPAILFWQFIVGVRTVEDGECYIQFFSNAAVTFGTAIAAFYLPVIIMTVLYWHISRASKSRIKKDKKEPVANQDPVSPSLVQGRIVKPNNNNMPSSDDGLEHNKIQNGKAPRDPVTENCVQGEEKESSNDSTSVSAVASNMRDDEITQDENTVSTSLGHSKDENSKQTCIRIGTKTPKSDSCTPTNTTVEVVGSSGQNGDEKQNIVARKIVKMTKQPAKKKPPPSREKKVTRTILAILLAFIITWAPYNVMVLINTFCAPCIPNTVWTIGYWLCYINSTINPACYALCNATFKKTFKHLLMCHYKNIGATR

[3] = molecular target: T2, Muscarinic acetylcholine receptor M2 (Homo sapiens, UniProt P08172); test: Binding affinity towards Muscarinic acetylcholine receptor M2 stably expressed in CHO-K1 cells using [3H]-QNB as radioligand; format: cell-based
T2 sequence (P08172 whole entry): T1 sequence (whole entry)
Outline: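 Competition binding on membranes of clonal cells expressing receptor at 1–9 pmol/mg protein. Incubated with 180 pM [3H]QNB in 10 mM potassium phosphate pH 7.4 plus 1% DMSO and 0.4% methylcellulose for 120 min at rt to equilibrium. Non-specific binding defined with 0.5 mM atropine, protein set for 700–1500 cpm specific binding, then filtration separation. QNB Kd from saturation with 5–2500 pM [3H]QNB.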

[4] = molecular target: T1, Muscarinic acetylcholine receptor M2 (Homo sapiens); test: Ratio of binding affinity against Muscarinic acetylcholine receptor M4 to that of Muscarinic acetylcholine receptor M2
[5] = molecular target: Muscarinic acetylcholine receptors; M1 & M2 (Homo sapiens) (UniProt P11229+P08172); test: Ratio of binding affinity against Muscarinic acetylcholine receptor M1 to that of Muscarinic acetylcholine receptor M2; format: protein assay
Sequence of Muscarinic acetylcholine receptors; M1 & M2 (Homo sapiens) (P11229 whole entry, looked up, one chain of several): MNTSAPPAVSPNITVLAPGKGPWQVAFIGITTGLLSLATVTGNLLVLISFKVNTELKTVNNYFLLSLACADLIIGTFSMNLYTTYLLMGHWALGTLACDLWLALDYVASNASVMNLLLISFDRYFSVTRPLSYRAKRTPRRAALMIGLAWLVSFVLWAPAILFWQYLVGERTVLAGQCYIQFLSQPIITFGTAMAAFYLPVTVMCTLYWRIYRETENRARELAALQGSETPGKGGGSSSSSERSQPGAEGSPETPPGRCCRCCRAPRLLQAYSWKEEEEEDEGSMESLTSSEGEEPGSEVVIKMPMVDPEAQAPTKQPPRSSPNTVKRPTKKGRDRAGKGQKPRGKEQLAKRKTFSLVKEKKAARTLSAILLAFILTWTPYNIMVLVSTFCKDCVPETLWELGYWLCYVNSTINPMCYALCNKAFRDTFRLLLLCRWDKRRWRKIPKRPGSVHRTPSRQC

`CCOCC(=O)N1CCC(N2CCC(Oc3ccc(S(=O)(=O)c4ccc5c(c4)OCO5)cc3)CC2)CC1` was tested. Which Ratio [1] did it give?
Its Ratio is 5.

What about the Ratio [2] of the same compound?
The Ratio was 13.

And the Ki [3]?
The Ki was 17.9 nM.

And the Ratio [4]?
The Ratio was 2.

What about the Ratio [5] of the same compound?
The Ratio was 6.

Which Ratio [1] does the source give for `O=C(c1cccc2cccnc12)N1CCC(N2CCC(Oc3ccc(S(=O)(=O)c4ccc5c(c4)OCO5)cc3)CC2)CC1` here?
Its Ratio is 10.

What about the Ratio [2] of the same compound?
Its Ratio is 4.

And the Ki [3]?
The Ki was 12 nM.

What about the Ratio [4] of the same compound?
The Ratio was 2.

What about the Ratio [5] of the same compound?
Its Ratio is 9.

How did the Ratio [1] turn out when `CCCCS(=O)(=O)N1CCC(N2CCC(Oc3ccc(S(=O)(=O)c4ccc5c(c4)OCO5)cc3)CC2)CC1` was run?
Its Ratio is 50.

And the Ratio [2]?
The Ratio was 35.

And the Ki [3]?
The Ki was 6.9 nM.

What about the Ratio [4] of the same compound?
The Ratio was 4.

And the Ratio [5]?
Its Ratio is 35.

With `CCCS(=O)(=O)N1CCC(N2CCC(Oc3ccc(S(=O)(=O)c4ccc(OC)cc4)cc3)CC2)CC1` as the compound, how does the Ki [3] read?
The Ki was 139 nM.

With `Cc1ccsc1C(=O)N1CCC(N2CCC(Oc3ccc(S(=O)(=O)c4ccc5c(c4)OCO5)cc3)CC2)CC1` as the compound, how does the Ratio [1] read?
Its Ratio is 109.

What about the Ratio [2] of the same compound?
Its Ratio is 196.

And the Ki [3]?
The Ki was 0.2 nM.

And the Ratio [4]?
Its Ratio is 23.

What about the Ratio [5] of the same compound?
Its Ratio is 234.

For `O=C(c1ccccc1)N1CCC(N2CCC(Oc3ccc(S(=O)(=O)c4ccc5c(c4)OCO5)cc3)CC2)CC1`, which Ratio [1] is on record?
The Ratio was 6.

And the Ratio [2]?
The Ratio was 15.

And the Ki [3]?
Its Ki is 1.6 nM.

What about the Ratio [4] of the same compound?
The Ratio was 6.

And the Ratio [5]?
Its Ratio is 18.

What does the source list for `O=C(c1cccc2ccccc12)N1CCC(N2CCC(Oc3ccc(S(=O)(=O)c4ccc5c(c4)OCO5)cc3)CC2)CC1`?
Ratio [1]: 216; Ratio [2]: 50; Ki [3]: 0.5 nM; Ratio [4]: 28; Ratio [5]: 357

`CC(C)S(=O)(=O)N1CCC(N2CCC(Oc3ccc(S(=O)(=O)c4ccc5c(c4)OCO5)cc3)CC2)CC1` was tested. Which Ratio [1] did it give?
The Ratio was 2.

What about the Ratio [2] of the same compound?
Its Ratio is 16.

And the Ki [3]?
Its Ki is 14 nM.

And the Ratio [4]?
Its Ratio is 2.

And the Ratio [5]?
The Ratio was 10.

What does the source list for `O=C(COc1ccccc1)N1CCC(N2CCC(Oc3ccc(S(=O)(=O)c4ccc5c(c4)OCO5)cc3)CC2)CC1`?
Ratio [1]: 5; Ratio [2]: 13; Ki [3]: 59.5 nM; Ratio [4]: 3; Ratio [5]: 8

With `CCCS(=O)(=O)N1CCC(N2CCC(Oc3ccc(S(=O)(=O)c4ccc5c(c4)OCO5)cc3)CC2)CC1` as the compound, how does the Ratio [1] read?
Its Ratio is 46.

What about the Ratio [2] of the same compound?
Its Ratio is 39.

And the Ki [3]?
The Ki was 1.6 nM.

What about the Ratio [4] of the same compound?
The Ratio was 25.

And the Ratio [5]?
The Ratio was 58.

Which Ratio [1] does the source give for `O=S(=O)(c1ccc(OC2CCN(C3CCN(S(=O)(=O)Cc4ccccc4)CC3)CC2)cc1)c1ccc2c(c1)OCO2` here?
Its Ratio is 12.

What about the Ratio [2] of the same compound?
Its Ratio is 1.

What about the Ki [3] of the same compound?
Its Ki is 15 nM.

And the Ratio [4]?
The Ratio was 4.

What about the Ratio [5] of the same compound?
Its Ratio is 19.

With `Cc1cccc(C(=O)N2CCC(N3CCC(Oc4ccc(S(=O)(=O)c5ccc6c(c5)OCO6)cc4)CC3)CC2)c1C` as the compound, how does the Ratio [1] read?
The Ratio was 132.

What about the Ratio [2] of the same compound?
The Ratio was 56.

And the Ki [3]?
Its Ki is 0.4 nM.

What about the Ratio [4] of the same compound?
The Ratio was 31.

And the Ratio [5]?
The Ratio was 155.

Which results are given for `O=C(c1ccnc2ccccc12)N1CCC(N2CCC(Oc3ccc(S(=O)(=O)c4ccc5c(c4)OCO5)cc3)CC2)CC1`?
Ratio [1]: 117; Ratio [2]: 1480; Ki [3]: 1 nM; Ratio [4]: 18; Ratio [5]: 140

What does the source list for `O=C(c1cccc2ncccc12)N1CCC(N2CCC(Oc3ccc(S(=O)(=O)c4ccc5c(c4)OCO5)cc3)CC2)CC1`?
Ratio [1]: 124; Ratio [2]: 64; Ki [3]: 0.5 nM; Ratio [4]: 21; Ratio [5]: 233

Which results are given for `CC(C)OC(=O)N1CCC(N2CCC(Oc3ccc(S(=O)(=O)c4ccc5c(c4)OCO5)cc3)CC2)CC1`?
Ratio [1]: 19; Ratio [2]: 10; Ki [3]: 3.2 nM; Ratio [4]: 7; Ratio [5]: 59

For `O=S(=O)(c1ccc(OC2CCN(C3CCN(S(=O)(=O)c4cccc5ccccc45)CC3)CC2)cc1)c1ccc2c(c1)OCO2`, which Ratio [1] is on record?
Its Ratio is 8.

What about the Ratio [2] of the same compound?
The Ratio was 4.

And the Ki [3]?
Its Ki is 34.7 nM.

What about the Ratio [4] of the same compound?
The Ratio was 1.

What about the Ratio [5] of the same compound?
The Ratio was 2.

`CCS(=O)(=O)N1CCC(N2CCC(Oc3ccc(S(=O)(=O)c4ccc5c(c4)OCO5)cc3)CC2)CC1` was tested. Which Ratio [1] did it give?
The Ratio was 122.

And the Ratio [2]?
Its Ratio is 46.

And the Ki [3]?
Its Ki is 2 nM.

And the Ratio [4]?
The Ratio was 12.

What about the Ratio [5] of the same compound?
Its Ratio is 49.

For `CCOC(=O)N1CCC(N2CCC(Oc3ccc(S(=O)(=O)c4ccc5c(c4)OCO5)cc3)CC2)CC1`, which Ki [3] is on record?
Its Ki is 6 nM.

What about the Ratio [5] of the same compound?
Its Ratio is 4.

For `O=C(Oc1ccccc1)N1CCC(N2CCC(Oc3ccc(S(=O)(=O)c4ccc5c(c4)OCO5)cc3)CC2)CC1`, which Ratio [1] is on record?
Its Ratio is 61.

And the Ratio [2]?
The Ratio was 69.

What about the Ki [3] of the same compound?
Its Ki is 1.1 nM.

And the Ratio [4]?
The Ratio was 11.

And the Ratio [5]?
The Ratio was 48.

From ChEMBL document CHEMBL1134751, “Design and synthesis of ether analogues as potent and selective M2 muscarinic receptor antagonists” (Bioorg Med Chem Lett, 2001)
